Test results from publication PMC9184248 (Journal of Pesticide Science, 2022).
Each block holds one molecule with its values, some of them ahead of it.

Columns and labels:
Test in all cases: two-electrode voltage clamp, Xenopus oocytes
Format in all cases: cell-based
[1] = biological target: T1, LsRDLR (Laodelphax striatellus RDL GABA receptor) (Laodelphax striatellus, UniProt Q0ECT5, F128Y/Y91F)
T1 sequence (Q0ECT5 23-487 Y91F/F128Y): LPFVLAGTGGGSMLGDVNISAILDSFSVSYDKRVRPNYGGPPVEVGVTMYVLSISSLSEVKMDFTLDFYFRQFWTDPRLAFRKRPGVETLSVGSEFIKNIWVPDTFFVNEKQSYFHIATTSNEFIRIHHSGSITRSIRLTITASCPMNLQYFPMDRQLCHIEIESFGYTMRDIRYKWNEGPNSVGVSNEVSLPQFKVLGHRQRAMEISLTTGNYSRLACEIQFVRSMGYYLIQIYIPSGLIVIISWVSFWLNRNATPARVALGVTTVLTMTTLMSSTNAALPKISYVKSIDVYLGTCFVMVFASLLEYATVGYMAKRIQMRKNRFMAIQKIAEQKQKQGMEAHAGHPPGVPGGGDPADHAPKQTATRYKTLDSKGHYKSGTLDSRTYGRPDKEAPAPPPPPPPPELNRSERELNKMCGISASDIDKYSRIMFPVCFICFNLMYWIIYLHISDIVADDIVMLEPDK
Procedure, shortened: (§1)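 WT or site-directed mutant LsRDL cRNA (5 ng) injected into defolliculated Xenopus oocytes, which were then held 48 hr at 16°C in SOS (pH 7.6). Clamped at −80 mV, perfused with SOS at 18–20°C. GABA applied for 3 sec at 30–60 sec intervals. EC50 from a four-parameter variable-slope logistic fit; ≥6 oocytes from ≥2 frogs; mean±S.D.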

[2] = biological target: T2, LsRDLR (Laodelphax striatellus RDL GABA receptor) (Laodelphax striatellus, UniProt Q0ECT5, F128Y/F95S)
T2 sequence (Q0ECT5 23-487 F95S/F128Y): T1 sequence (Q0ECT5 23-487 Y91F/F128Y)
Procedure, shortened: as §1

[3] = biological target: T3, LsRDLR (Laodelphax striatellus RDL GABA receptor) (Laodelphax striatellus, UniProt Q0ECT5)
T3 sequence (Q0ECT5 23-487): T1 sequence (Q0ECT5 23-487 Y91F/F128Y)
Procedure, shortened: as §1

[4] = biological target: T4, LsRDLR (Laodelphax striatellus RDL GABA receptor) (Laodelphax striatellus, UniProt Q0ECT5, F95S/Y91F)
T4 sequence (Q0ECT5 23-487 Y91F/F95S): T1 sequence (Q0ECT5 23-487 Y91F/F128Y)
Procedure, shortened: as §1

[5] = biological target: T5, LsRDLR (Laodelphax striatellus RDL GABA receptor) (Laodelphax striatellus, UniProt Q0ECT5, Y91F)
T5 sequence (Q0ECT5 23-487 Y91F): T1 sequence (Q0ECT5 23-487 Y91F/F128Y)
Procedure, shortened: as §1

[6] = biological target: T6, LsRDLR (Laodelphax striatellus RDL GABA receptor) (Laodelphax striatellus, UniProt Q0ECT5, F95S)
T6 sequence (Q0ECT5 23-487 F95S): T1 sequence (Q0ECT5 23-487 Y91F/F128Y)
Procedure, shortened: as §1

[7] = biological target: T7, LsRDLR (Laodelphax striatellus RDL GABA receptor) (Laodelphax striatellus, UniProt Q0ECT5, F128Y/F95S/Y91F)
T7 sequence (Q0ECT5 23-487 Y91F/F95S/F128Y): T1 sequence (Q0ECT5 23-487 Y91F/F128Y)
Procedure, shortened: as §1

[8] = biological target: T8, LsRDLR (Laodelphax striatellus RDL GABA receptor) (Laodelphax striatellus, UniProt Q0ECT5, F128Y)
T8 sequence (Q0ECT5 23-487 F128Y): T1 sequence (Q0ECT5 23-487 Y91F/F128Y)
Procedure, shortened: as §1

[9] = biological target: T3, LsRDLR (Laodelphax striatellus RDL GABA receptor); conditions: read-out: % of control GABA response remaining at 30 μM gabazine

SMILES: NCCCC(=O)O [GABA]
EC50 [1]: 37.3 ± 11.8 µM | EC50 [2]: 25.6 ± 11.9 µM | EC50 [3]: 6.83 ± 3.74 µM | EC50 [4]: 63.2 ± 23.8 µM | EC50 [5]: 131 ± 45 µM | EC50 [6]: 4.08 ± 1.31 µM | EC50 [7]: 15.4 ± 3.7 µM | EC50 [8]: 43.7 ± 10.2 µM

remaining activity at 30 µM [9]: 77.8 ± 8%
SMILES: COc1ccc(-c2ccc(=N)n(CCCC(=O)O)n2)cc1 [gabazine, 2-(3-carboxypropyl)-6-(4-methoxyphenyl)-2,3-dihydropyridazin-3-iminium bromide]
